LEDGF integ inh: blocks HIV-1 LEDGF/p75-dependent DNA integration. TR-FRET IN-LEDGF/p75 DNA integration, Eu/Cy5. inhibition, % at 3.7 µM. 370,000 tested, 0.64% active. AID 743269;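 active = inhibition above the screen-wide mean plus 3 SD, cut at about 13% in these data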;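 also: signal is the Cy5 over europium emission ratio at 671 and 618 nm; 0% = plate median of compound wells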
UHRF1 binding: human UHRF1 methylated DNA binding inhibitors | Q96T88 | UHRF1 binding to methylated oligo, TR-FRET | inhibition, % at 4.4 µM | 370,000 tested, 0.75% active; in the data active = inhibition above about 21%;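 also: UHRF1 SRA domain binding a hemimethylated CpG hairpin DNA probe; 0% = median of test compound wells and 100% = reference inhibitor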
ASAP1 GAP inh: blocks human ASAP1-stimulated Arf1 GTP hydrolysis | 360,000 tested, 0.19% active | GDP FP detection | inhibition, % at 16.5 µM | Q9ULH1;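 also: 0% = vehicle with enzyme and substrate and 100% = no enzyme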
Target sequence (Q9ULH1 325-724 limits assumed): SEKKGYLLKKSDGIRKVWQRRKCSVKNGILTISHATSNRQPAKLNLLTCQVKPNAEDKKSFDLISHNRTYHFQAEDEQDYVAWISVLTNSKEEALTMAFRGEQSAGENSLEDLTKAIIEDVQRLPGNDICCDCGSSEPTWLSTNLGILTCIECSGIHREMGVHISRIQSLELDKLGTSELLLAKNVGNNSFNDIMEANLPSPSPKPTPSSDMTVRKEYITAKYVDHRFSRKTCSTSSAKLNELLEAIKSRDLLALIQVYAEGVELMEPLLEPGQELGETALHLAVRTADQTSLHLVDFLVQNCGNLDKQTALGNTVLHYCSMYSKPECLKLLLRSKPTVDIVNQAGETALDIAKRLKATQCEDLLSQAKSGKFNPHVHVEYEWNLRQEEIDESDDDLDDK
MBD2 inh: blocks human MBD2 binding to methylated DNA. Q9UBB5. TR-FRET, MBD2 binding to methylated oligonucleotide. inhibition, % at 4.4 µM. 370,000 tested, 0.31% active. AID 686964; in the data active = inhibition above about 13%
ARFGAP1 inh: inhibits rat ARF GTPase activating protein 1; Q62848; Arfgap1-stimulated ARF1 GTP hydrolysis, GDP FP detection; inhibition, % at 16.5 µM; 360,000 tested, 0.26% active; AID 651572;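 active = inhibition above a per-plate limit, mean inhibition of low control wells plus 3 SD, cut at about 25% in these data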;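 also: 0% = DMSO wells with enzyme and 100% = wells lacking Arfgap1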
Target sequence (Q62848 1-136 limits assumed): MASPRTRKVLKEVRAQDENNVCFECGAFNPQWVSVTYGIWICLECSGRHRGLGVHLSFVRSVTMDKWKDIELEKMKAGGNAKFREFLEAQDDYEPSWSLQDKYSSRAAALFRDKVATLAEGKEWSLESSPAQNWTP
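Repeats: one replicate per compound; assay system: rat Arfgap1 catalytic domain, aa 1-136; times: enzyme reaction 120 min at 25 °C after 20 min preincubation; detection: FP of antibody-bound GDP Alexa 633 tracer, ex 620/em 688 nm; benchmarks: high control wells lacking Arfgap1, low control full reaction with DMSO; reagent: human ARF1(Δ1-17)-GTP substrate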
TDP2 inh: blocks human TDP2 phosphodiesterase activity. O95551. recombinant TDP2, T5PNP hydrolysis, p-nitrophenol absorbance 415 nm. inhibition, % at 12.8 µM. 370,000 tested, 0.34% active;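 active = inhibition above the mean of all tested compounds plus 3 SD, set per campaign, cut at about 25% in these data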;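 also: 0% = DMSO with enzyme and 100% = buffer with substrate but no TDP2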
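System – recombinant human TDP2 · Amount – 120 nM TDP2 per well · Buffer or medium – Mg2+-containing Tris-HCl buffer, pH 7.5 · Reagent – T5PNP substrate, 5 mM · Dosing – 12.8 µM single point, 1% DMSO · Incubation – 2 h at 37 °C · Measured by – epi absorbance · Read-out basis – percent inhibition · Benchmarks – high control without enzyme, low control DMSO plus TDP2 · Repeats – singlicate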
TDP2 confirm: confirmation of human TDP2 inhibitors. inhibition, % at 12.8 µM. 1,100 tested, 22% active. shares compounds with TDP2 inh. recombinant human TDP2, absorbance read-out. AID 743263;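 also: 0% = vehicle with enzyme and 100% = no enzyme buffer only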
IN multimer act: HIV-1 integrase multimerization activation, counter-screen. shares compounds with LEDGF integ inh. TR-FRET HIV-1 integrase multimerization, biochemical. activation, % at 7.7 µM. 2,000 tested, 17% active; in the data active = activation above about 8.9%
TRFRET interf: TR-FRET optical interference, LEDGF/p75 integration counter-screen. shares compounds with LEDGF integ inh. TR-FRET optical interference counterscreen, HIV-1 IN multimerization. inhibition, % at 7.7 µM. 2,000 tested, under 10 active;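 active = inhibition above the mean over all tested compounds plus 3 SD, which no compound reached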;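 also: 0% = integrase with antibodies and DMSO and 100% = antibodies without integrase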
IN-LEDGF confirm: LEDGF/p75-dependent HIV-1 integration inhibition, confirmation. shares compounds with LEDGF integ inh. TR-FRET LEDGF/p75-dependent HIV-1 integration, biochemical. inhibition, % at 3.7 µM. 2,000 tested, 36% active. AID 1053136; in the data active = inhibition above about 14%
Numbers without * were called inactive; . = no result given. Rows were chosen to be rich in hits. Some 2% of all compounds tested hit in one or more screens of this group. Rule as the data show it, unless noted: active = inhibition above about 25%; inactive = the rest.

SMILES	LEDGF integ inh	UHRF1 binding	ASAP1 GAP inh	MBD2 inh	ARFGAP1 inh	TDP2 inh	IN multimer act	TRFRET interf	IN-LEDGF confirm	others
CC1=C(C(=O)N(C)C)CC(CC(=O)NC(c2ccccc2)c2ccccc2)C(=O)N1Cc1ccccc1 (centres undefined)	-4	-1	10	-3	-5	1	.	.	.
COC(=O)[C@]12C[C@H](CC(=O)N3CCCC3)C(=O)N(CCc3ccc(OC)c(OC)c3)C1=C[C@H](C(C)(C)C)O[C@@H]2C	1	-1	.	-2	.	2	.	.	.
O=C1NC(Cc2c[nH]c3ccccc23)C(=O)N1CCOc1ccc(F)cc1 (centres undefined)	3	0	-19	0	-5	6	.	.	.
CCOc1ccc(-n2c(SCC(=O)Nc3cc(C)c(NC(=O)c4ccccc4)cc3OC)nnc2-c2ccncc2)cc1	4	-1	.	1	.	-2	.	.	.
COC(=O)[C@]12C[C@H](CC(=O)N3CCSCC3)C(=O)N(CCc3ccc(OC)c(OC)c3)C1=C[C@H](C1CCCC1)O[C@@H]2C	-2	0	.	-1	.	-3	.	.	.
O=C(O)CCCCC1SCC2NC(=O)NC21 (centres undefined)	70*	-2	3	4	-5	5	-2	9	63*
COc1cccc(/C=N/Nc2nnc(C)n2N)c1O	48*	10	7	4	5	41*	2	-9	-1	TDP2 confirm=1
COc1ccc(N(C)C(=O)Nc2ccc3nsnc3c2)cc1	56*	4	8	-3	-4	95*	-3	10	5	TDP2 confirm=7
Cc1ccccc1NC(=O)CCS(=O)(=O)c1cccc2nonc12	4	6	13	1	4	-3	.	.	.
NC1=C(Br)C(=O)c2ncccc2C1=O	29*	-3	28*	-17	3	62*	7	-26	73*	TDP2 confirm=65*
COc1ccccc1CNC(=O)COC(=O)c1cc(C)nc2ccccc12	-2	0	6	3	3	-6	.	.	.
COC(=O)[C@H](CC(C)C)N(Cc1cn(Cc2ccccc2)nn1)S(=O)(=O)c1ccc(F)cc1Br	0	15	.	3	.	-5	.	.	.
C[n+]1cccc2cccc([O-])c21	15*	10	-8	2	-4	27*	8	-29	54*	TDP2 confirm=28*
Cc1cccc(OC(C)CCN2CCC(C(O)(c3ccccc3)c3ccccc3)CC2)c1 (centres undefined)	-3	-1	.	0	.	-2	.	.	.
CC1=NN(c2ccc(C)c(C)c2)C(=O)C1C(c1cccc(O)c1)C1C(=O)N(c2ccc(C)c(C)c2)N=C1C (centres undefined)	42*	7	11	9	8	80*	-1	4	0	TDP2 confirm=19
COc1ccc(-n2c(C)cc(/C=N/Nc3nnc(C)n3N)c2C)cc1	49*	9	-4	-2	-7	73*	3	-12	-3	TDP2 confirm=14
COc1ccc(S[C@]2(C(=O)N(C)C)CC(=O)N(C(=O)Nc3ccc(C)c(Cl)c3)[C@@H]2c2ccc(OC)cc2)cc1	-4	0	.	2	.	8	.	.	.
CCOc1ccccc1N1CCN(Cc2ccc(OC)c(OC)c2OC)CC1	0	1	0	0	1	3	.	.	.
Cc1ccc(S(=O)(=O)CCC(=O)NNC(=O)CN(C)S(=O)(=O)c2ccc(C)cc2)cc1	-6	2	1	6	1	-4	.	.	.
CCCN(CCC)C(=S)NC(=O)c1ccc(-c2ccccc2)cc1	26*	0	2	2	-10	-2	1	-7	35*
CC(C)N1Cc2nnn(Cc3ccccc3)c2-c2cc(F)ccc2S1(=O)=O	6	-2	.	4	.	1	.	.	.
COc1ccc2c(c1)CN1C(=O)N(CC(C)C)S(=O)(=O)CC21 (centres undefined)	-5	2	.	2	.	3	.	.	.
CCc1ccc(S(=O)(=O)/N=C2\C=C(Nc3cccc(C(=O)O)c3)C(=O)c3ccccc32)cc1	47*	7	22	-5	3	69*	3	-9	74*	TDP2 confirm=74*
O=C(/C=C/c1ccco1)Nc1cccc(C(=O)Nc2ccccc2C(=O)O)c1	19*	37*	-15	12	-2	28*	3	-17	13	TDP2 confirm=12
CC1=NN(c2ccc(C)cc2C)C(=O)C1C(c1ccccc1O)C1C(=O)N(c2ccc(C)cc2C)N=C1C (centres undefined)	29*	14	7	-3	6	79*	1	-5	-4	TDP2 confirm=12
SMILES	LEDGF integ inh	UHRF1 binding	ASAP1 GAP inh	MBD2 inh	ARFGAP1 inh	TDP2 inh	IN multimer act	TRFRET interf	IN-LEDGF confirm	others
CCN(C(=O)[C@H]1CC(=O)O[C@@H]1c1ccccc1)c1ccccc1	0	0	.	-4	.	7	.	.	.
Cc1nnc(N/N=C/c2cccc(C(F)(F)F)c2)n1N	57*	13	3	2	12	82*	-2	8	-8	TDP2 confirm=7
CC(=O)c1ccc(NC(=O)COC(=O)c2ccccc2Sc2ccccc2C#N)cc1	-3	-2	-2	-3	3	-4	.	.	.
O=C(O)c1ccc(NC2=C/C(=N/S(=O)(=O)c3ccccc3)c3ccccc3C2=O)cc1	49*	8	-3	-11	0	72*	7	-23	72*	TDP2 confirm=77*
Cc1cc(/C=C2\SC(=S)NC2=O)c(C)n1C	38*	23*	15	6	-8	25*	14*	-49	12	TDP2 confirm=-4
c1ccc(-c2nnc(-c3ccco3)o2)cc1	2	-4	1	-1	2	-6	.	.	.
CCc1nnc(N/N=C/c2ccc(O)c(OC)c2)n1N	55*	3	-3	-3	-13	79*	-1	3	-6	TDP2 confirm=14
Cc1cccc(NC2=C(NCCO)C(=O)c3ccccc3C2=O)c1	20*	-1	-5	-15	-2	58*	4	-13	0	TDP2 confirm=2
COC1=C(Nc2ccc(OC)cc2)C(=O)c2ccccc2C1=O	18*	-8	14	-3	3	60*	7	-25	-2	TDP2 confirm=4
CN(C)c1ccc(C=Nc2ccc(N(C)C)cc2)cc1	35*	7	-87	-12	-92	28*	7	-34	7	TDP2 confirm=4
O=C(Nc1c(-c2ccc(F)c(F)c2)nc2ncccn12)C1CC1	-2	1	.	-4	.	5	.	.	.

Screening data (PubChem BioAssay)
